In ChEMBL document CHEMBL3526048, “In vitro metabolism of rivoglitazone, a novel peroxisome proliferator-activated receptor γ agonist, in rat, monkey, and human liver microsomes and freshly isolated hepatocytes” (Drug Metab Dispos, 2011):

Experiments:
Cytochrome P450 1A2 = molecular target: T1, Cytochrome P450 1A2 (Homo sapiens, UniProt P05177); assay: Activity of human CYP1A2 expressed in microsomes isolated from baculovirus infected insect cell assessed as enzyme-mediated compound formation treated with [14C]-rivoglitazone at 20 uM after 2 hrs by radio-HPLC/LC-MS/MS analysis in presence of NADPH-generating system; type: ADME
T1 sequence (P05177 whole entry): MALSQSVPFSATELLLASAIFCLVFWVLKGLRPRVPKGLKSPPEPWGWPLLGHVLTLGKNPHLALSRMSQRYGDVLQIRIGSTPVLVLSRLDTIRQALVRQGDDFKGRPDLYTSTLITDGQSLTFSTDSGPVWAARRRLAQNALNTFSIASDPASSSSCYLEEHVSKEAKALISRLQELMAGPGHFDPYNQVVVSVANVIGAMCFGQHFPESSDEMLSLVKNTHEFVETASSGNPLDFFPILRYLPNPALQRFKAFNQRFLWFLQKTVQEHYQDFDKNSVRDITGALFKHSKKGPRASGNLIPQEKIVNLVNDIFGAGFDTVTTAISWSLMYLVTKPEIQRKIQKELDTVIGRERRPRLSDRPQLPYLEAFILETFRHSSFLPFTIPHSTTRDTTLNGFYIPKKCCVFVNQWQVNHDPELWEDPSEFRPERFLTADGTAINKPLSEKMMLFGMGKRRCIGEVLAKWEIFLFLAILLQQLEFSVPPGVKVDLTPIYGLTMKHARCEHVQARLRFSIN
Outline: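 Baculovirus/insect-cell microsomes expressing single human CYPs, 1 mg/ml protein, with 50 mM potassium phosphate (pH 7.4) or 100 mM Tris-HCl (pH 7.5). NADPH-generating system: 2 mM NADP⁺, 20 mM glucose 6-phosphate, 2 units/ml G6PDH, 10 mM MgCl₂. [¹⁴C]rivoglitazone at 20 μM, 2 h at 37°C with shaking. Control used insect-cell control supersomes. Stopped with acetonitrile; supernatant concentrated under nitrogen; metabolites analysed by radio-HPLC, LC-MS and LC-MS/MS.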

Hepatocyte = assay: Drug level in rat hepatocytes treated with [14C]-rivoglitazone at 30 uM after 3 hrs by radio-HPLC/LC-MS/MS analysis in presence of UDPGA, UDPGA/SAM and NADPH-generating system; type: ADME, cell-based
[1] = Drug metabolism in human hepatocytes assessed as formation of 2-mercapto-3-(4-((6-methoxy-1-methyl-1H-benzo[d]imidazol-2-yl)methoxy)phenyl)propanamide at 30 uM after 3 hrs by radio-HPLC/LC-MS/MS analysis in presence of NADPH-generating system and NADPH-generating system/SAM; type: ADME, cell-based, Hepatocyte
[2] = molecular target: T2, UDP-glucuronosyltransferase 1A3 (Homo sapiens, UniProt P35503); assay: Activity of human UGT1A3 expressed in microsomes isolated from baculovirus infected insect cell assessed as enzyme-mediated 5-(4-((6-methoxy-1H-benzo[d]imidazol-2-yl)methoxy)benzyl)thiazolidine-2,4-dione formation at 20 uM after 4 hrs by radio-HPLC/LC-MS/MS analysis in presence of NADPH-generating system and NADPH-generating system/SAM in presence of UDPGA and UDPGA/SAM; type: ADME
T2 sequence (P35503 whole entry): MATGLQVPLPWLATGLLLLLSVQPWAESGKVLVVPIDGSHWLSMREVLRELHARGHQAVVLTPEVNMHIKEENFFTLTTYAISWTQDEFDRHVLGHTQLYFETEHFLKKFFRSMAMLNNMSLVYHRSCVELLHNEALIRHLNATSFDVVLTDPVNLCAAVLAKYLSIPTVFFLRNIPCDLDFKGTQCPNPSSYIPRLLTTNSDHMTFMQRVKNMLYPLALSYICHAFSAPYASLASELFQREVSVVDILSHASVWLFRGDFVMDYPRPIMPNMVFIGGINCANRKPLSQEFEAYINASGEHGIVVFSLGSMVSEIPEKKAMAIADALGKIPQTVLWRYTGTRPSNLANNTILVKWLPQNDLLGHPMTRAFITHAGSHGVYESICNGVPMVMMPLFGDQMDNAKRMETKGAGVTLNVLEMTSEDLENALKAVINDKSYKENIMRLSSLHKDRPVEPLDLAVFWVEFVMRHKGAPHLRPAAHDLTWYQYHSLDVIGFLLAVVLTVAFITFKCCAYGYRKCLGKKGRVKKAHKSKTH

Cytochrome P450 2C9 [3] = molecular target: T3, Cytochrome P450 2C9 (Homo sapiens, UniProt P11712); assay: Activity of human CYP2C9 expressed in microsomes isolated from baculovirus infected insect cell assessed as enzyme-mediated 3-(4-((6-methoxy-1-methyl-1H-benzo[d]imidazol-2-yl)methoxy)phenyl)-2-(methylsulfinyl)propanamide formation at 20 uM after 2 hrs by radio-HPLC/LC-MS/MS analysis in presence of NADPH-generating system/SAM; type: ADME
T3 sequence (P11712 whole entry): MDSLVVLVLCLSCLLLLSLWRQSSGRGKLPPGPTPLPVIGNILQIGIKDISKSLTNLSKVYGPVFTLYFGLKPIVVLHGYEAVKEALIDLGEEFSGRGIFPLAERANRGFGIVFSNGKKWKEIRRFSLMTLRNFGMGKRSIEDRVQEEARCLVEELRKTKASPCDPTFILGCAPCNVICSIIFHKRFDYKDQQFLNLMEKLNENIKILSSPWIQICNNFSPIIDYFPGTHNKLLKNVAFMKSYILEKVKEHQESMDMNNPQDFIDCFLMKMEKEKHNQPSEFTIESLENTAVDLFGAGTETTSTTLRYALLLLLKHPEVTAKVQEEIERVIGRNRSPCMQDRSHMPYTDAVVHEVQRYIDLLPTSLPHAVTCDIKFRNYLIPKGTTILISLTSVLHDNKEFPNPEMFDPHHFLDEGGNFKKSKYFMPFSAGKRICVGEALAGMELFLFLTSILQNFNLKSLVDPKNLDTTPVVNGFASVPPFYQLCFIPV

Liver microsome = assay: Drug metabolism in human liver microsomes assessed as formation of 2-amino-3-((1-carboxy-2-(4-((6-methoxy-1-methyl-1H-benzo[d]imidazol-2-yl)methoxy)phenyl)ethyl)disulfanyl)propanoic acid at 20 uM by radio-HPLC/LC-MS/MS analysis; type: ADME
Cytochrome P450 2C9 [4] = molecular target: T3, Cytochrome P450 2C9; assay: Activity of human CYP2C9 expressed in microsomes isolated from baculovirus infected insect cell assessed as enzyme-mediated 2-amino-3-((1-carboxy-2-(4-((6-methoxy-1-methyl-1H-benzo[d]imidazol-2-yl)methoxy)phenyl)ethyl)disulfanyl)propanoic acid formation at 20 uM after 2 hrs by radio-HPLC/LC-MS/MS analysis; type: ADME
Outline: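 Baculovirus-insect-cell microsomes expressing the human CYP (1 mg/ml protein) were incubated with [14C]rivoglitazone (20 μM) in 50 mM potassium phosphate (pH 7.4) or 100 mM Tris-HCl (pH 7.5) with an NADPH-generating system (2 mM NADP+, 20 mM glucose 6-phosphate, 2 units/ml G6PDH, 10 mM MgCl2) for 2 h at 37°C. Insect-cell control supersomes served as the control. Reactions were stopped with acetonitrile, and the concentrated supernatants were analysed by radio-HPLC, LC-MS and LC-MS/MS.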

Cytochrome P450 3A4 = Cytochrome P450 3A4 (Homo sapiens, UniProt P08684); assay: Activity of human CYP3A4 expressed in microsomes isolated from baculovirus infected insect cell assessed as enzyme-mediated 3-(4-((6-methoxy-1-methyl-1H-benzo[d]imidazol-2-yl)methoxy)phenyl)-2-(methylthio)propanoic acid formation at 20 uM after 2 hrs by radio-HPLC/LC-MS/MS analysis in presence of NADPH-generating system/SAM and UDPGA/SAM; type: ADME
Sequence of Cytochrome P450 3A4 (P08684 whole entry): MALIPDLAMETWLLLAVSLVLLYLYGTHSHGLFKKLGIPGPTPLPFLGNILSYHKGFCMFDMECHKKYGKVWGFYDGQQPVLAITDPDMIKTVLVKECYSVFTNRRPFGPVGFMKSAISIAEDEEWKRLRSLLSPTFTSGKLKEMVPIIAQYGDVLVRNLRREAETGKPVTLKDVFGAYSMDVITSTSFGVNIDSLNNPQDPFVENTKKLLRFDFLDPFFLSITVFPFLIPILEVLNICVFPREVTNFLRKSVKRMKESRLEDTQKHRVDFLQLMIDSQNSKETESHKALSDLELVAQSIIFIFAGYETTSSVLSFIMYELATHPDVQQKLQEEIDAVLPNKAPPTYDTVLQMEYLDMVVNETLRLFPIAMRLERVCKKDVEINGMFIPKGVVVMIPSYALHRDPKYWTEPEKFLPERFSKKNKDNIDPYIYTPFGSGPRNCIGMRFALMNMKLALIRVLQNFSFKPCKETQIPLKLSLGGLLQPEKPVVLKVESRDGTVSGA

Cytochrome P450 2C8 = molecular target: T4, Cytochrome P450 2C8 (Homo sapiens, UniProt P10632); assay: Activity of human CYP2C8 expressed in microsomes isolated from baculovirus infected insect cell assessed as enzyme-mediated 3-(4-((6-methoxy-1-methyl-1H-benzo[d]imidazol-2-yl)methoxy)phenyl)-2-(methylthio)propanamide formation at 20 uM after 2 hrs by radio-HPLC/LC-MS/MS analysis in presence of NADPH-generating system/SAM; type: ADME
T4 sequence (P10632 whole entry): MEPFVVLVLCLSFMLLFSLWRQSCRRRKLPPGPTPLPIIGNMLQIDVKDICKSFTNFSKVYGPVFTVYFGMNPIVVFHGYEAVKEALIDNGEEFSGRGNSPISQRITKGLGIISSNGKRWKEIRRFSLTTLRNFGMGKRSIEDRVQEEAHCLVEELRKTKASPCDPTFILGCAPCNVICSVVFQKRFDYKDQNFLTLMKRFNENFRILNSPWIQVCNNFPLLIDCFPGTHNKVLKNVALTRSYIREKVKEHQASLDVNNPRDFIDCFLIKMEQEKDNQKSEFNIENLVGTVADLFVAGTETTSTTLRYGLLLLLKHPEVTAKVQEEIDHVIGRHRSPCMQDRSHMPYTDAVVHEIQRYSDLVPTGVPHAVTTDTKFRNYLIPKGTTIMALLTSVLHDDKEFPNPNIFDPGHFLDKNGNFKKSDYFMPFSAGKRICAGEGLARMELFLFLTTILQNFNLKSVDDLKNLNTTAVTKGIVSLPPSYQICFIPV

Row | Drug metabolism (Cytochrome P450 1A2) | Drug metabolism (Hepatocyte) | Drug metabolism [1] | Drug metabolism [2] | Drug metabolism (Cytochrome P450 2C9 [3]) | Drug metabolism (Liver microsome) | Drug metabolism (Cytochrome P450 2C9 [4]) | Drug metabolism (Cytochrome P450 3A4) | Drug metabolism (Cytochrome P450 2C8) | SMILES
1 | metabolite_detected | metabolite_not_detected | – | – | – | – | – | – | – | COc1ccc2nc(COc3ccc(CC(S)C(=O)O)cc3)n(C)c2c1 (centres undefined)
2 | – | – | metabolite_not_detected | metabolite_not_detected | metabolite_not_detected | metabolite_not_detected | metabolite_not_detected | metabolite_not_detected | metabolite_not_detected | COc1ccc2nc(COc3ccc(C[14CH]4SC(=O)NC4=O)cc3)n(C)c2c1.Cl (racemic)
